This passage reports Ki results from ChEMBL document CHEMBL1765020, “Synthesis and structure-affinity relationships of novel dibenzylideneacetone derivatives as probes for β-amyloid plaques” (J Med Chem, 2011).

As a reminder, the Ki is a dissociation constant, usually derived from enzyme kinetics or from competition with a known ligand. Lower therefore signals tighter binding.

The assay is described as follows: Displacement of [125I]IMPY from amyloid beta (1 to 42) aggregate after 2 hrs by gamma counting. A digest of the protocol:
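Competition binding in 1 mL PBS (0.2 M, pH 7.4). Aggregated Aβ1-42 fibrils (60 nM final) with [125I]IMPY and inhibitor at 10^-5 to 10^-10 M, added in ethanol. Nonspecific binding was defined with 1 μM IMPY. Incubated 2 h at 37 °C with shaking, then vacuum-filtered through glass fibre filters and the bound fraction gamma-counted. IC50 was converted to Ki by Cheng-Prusoff; triplicate, mean ± SD.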
For orientation: Displacement assays read how much labelled ligand stays bound in the presence of the test substance.
`COc1ccc2cc(/C=C/C(=O)/C=C/c3ccc(N(C)C)cc3)ccc2c1` yielded a Ki of 2.5 nM.
In the case of `CNc1ccc(/C=C/C(=O)/C=C/c2ccc(N(C)C)cc2)cc1`, affinity was put at a Ki of 2.9 nM.
With `CN(C)c1ccc(/C=C/C(=O)/C=C/c2ccccc2N)cc1` the figure was 8.4 nM; with `O=C(/C=C/c1ccc(Cl)cc1)/C=C/c1ccc(Cl)cc1`, 9 nM.
The figure for `CN(C)c1ccc(/C=C/C(=O)/C=C/c2ccc(Br)nc2)cc1` is 2.3 nM; for `CN(C)c1ccc(/C=C/C(=O)/C=C/c2cc(Br)ccc2O)cc1` it is 16.2 nM; for `CN(C)c1ccc(/C=C/C(=O)/C=C/c2cc(C(F)(F)F)cc(C(F)(F)F)c2)cc1` it is 4 nM.
The figure for `COc1ccc(/C=C/C(=O)/C=C/c2ccc(N(C)C)cc2)cc1` is 0.7 nM; for `CN(C)c1ccc(/C=C/C(=O)/C=C/c2ccc3[nH]ccc3c2)cc1` it is 4.2 nM; for `CN(C)c1ccc(/C=C/C(=O)/C=C/c2ccc3c(c2)OCO3)cc1` it is 1.8 nM.
In turn, `CN(C)c1ccc(/C=C/C(=O)/C=C/c2ccc(I)nc2)cc1` yielded an inhibition constant Ki of 4.8 nM.
With `CN(C)c1ccc(/C=C2\CCC/C(=C\c3ccc(N(C)C)cc3)C2=O)cc1` the figure was 1 nM; with `O=C1/C(=C/c2ccc(Cl)cc2)CCC/C1=C\c1ccc(Cl)cc1`, 11.4 nM.
`CN(C)c1ccc(/C=C/C(=O)/C=C/c2ccc(OCc3ccccc3)cc2)cc1` came in with a Ki of 2 nM.
With `CN(C)c1ccc(/C=C/C(=O)/C=C/c2cccc(Oc3ccccc3)c2)cc1` the figure was 3.8 nM; with `CN(C)c1ccc(/C=C/C(=O)/C=C/c2ccc(N)cc2)cc1`, 3.7 nM; with `CN(C)c1ccc(/C=C/C(=O)/C=C/c2ccccc2OCc2ccccc2)cc1`, 18.6 nM.
The figure for `COc1cc(/C=C/C(=O)CC(=O)/C=C/c2ccc(O)c(OC)c2)ccc1O` [CURCUMIN] is 49.8 nM; for `Nc1ccc(/C=C/C(=O)/C=C/c2ccc(I)cc2)cc1` it is 7 nM; for `COc1cc(/C=C/C(=O)/C=C/c2ccc(N(C)C)cc2)cc(OC)c1OC` it is 5.2 nM.
`CN(C)c1ccc(/C=C/C(=O)/C=C/c2cc([N+](=O)[O-])ccc2OCc2ccccc2)cc1` returned a Ki of 33.3 nM.
With `CN(C)c1ccc(/C=C/C(=O)/C=C/c2ccccc2Cl)cc1` the figure was 0.9 nM; with `CN(C)c1ccc(/C=C/C(=O)/C=C/c2cccc(Br)c2)cc1`, 1.9 nM.
With `CN(C)c1ccc(/C=C/C(=O)/C=C/c2ccc(C(F)(F)F)cc2)cc1` the figure was 0.8 nM; with `CN(C)c1ccc(/C=C/C(=O)/C=C/c2cccc([N+](=O)[O-])c2)cc1`, 4 nM; with `CN(C)c1ccc(/C=C/C(=O)/C=C/c2ccccc2[N+](=O)[O-])cc1`, 18.8 nM.
With `CN(C)c1ccc(/C=C/C(=O)/C=C/c2ccccn2)cc1` the figure was 23 nM; with `CN(C)c1ccc(/C=C/C(=O)/C=C/c2ccc(OCCOCCF)cc2)cc1`, 4.4 nM; with `COc1cc(/C=C/C(=O)/C=C/c2ccc(N(C)C)cc2)ccc1OCc1ccccc1`, 4.1 nM.
On to `CN(C)c1ccc(/C=C/C(=O)/C=C/c2ccc(Cl)nc2)cc1`, for which the Ki amounted to 2.2 nM. This Ki is about 1.9-fold lower than that of the compound before.
`COc1ccc(/C=C2\CCC/C(=C\c3ccc(OC)cc3)C2=O)cc1` showed a Ki of 24.8 nM.
Take `CN(C)c1ccc(/C=C/C(=O)/C=C/c2ccc(N(c3ccccc3)c3ccccc3)cc2)cc1`: the affinity corresponds to a Ki of 131 nM.
The figure for `CN(C)c1ccc(/C=C/C(=O)/C=C/c2cccc(I)c2)cc1` is 5.5 nM; for `COc1cc(OC)c(/C=C/C(=O)/C=C/c2ccc(N(C)C)cc2)c(OC)c1` it is 39.1 nM.
`CNc1ccccc1/C=C/C(=O)/C=C/c1ccc(N(C)C)cc1` yielded a Ki of 2640 nM.
The figure for `CN(C)c1ccc(/C=C/C(=O)/C=C/c2ccc(OC(c3ccccc3)(c3ccccc3)c3ccccc3)cc2)cc1` is 2.8 nM; for `CN(C)c1ccc(/C=C/C(=O)/C=C/c2cccc(F)c2)cc1` it is 1.2 nM.
The figure for `CN(C)c1ccc(/C=C/C(=O)/C=C/c2ccc(Br)cc2)cc1` is 2.8 nM; for `CN(C)c1ccc(/C=C/C(=O)/C=C/c2c(Cl)cccc2Cl)cc1` it is 18.5 nM.
The figure for `CN(C)c1ccc(/C=C/C(=O)/C=C/c2c(F)cccc2Cl)cc1` is 9.2 nM.
Compound `COc1ccc(/C=C/C(=O)/C=C/c2ccc(OC)cc2)cc1` showed a Ki of 6.5 nM. This Ki and that of the compound before are within 1.5-fold of each other.
`CN(C)c1ccc(/C=C/C(=O)/C=C/c2ccc(-c3ccc(Br)s3)s2)cc1` gave a Ki of 11.7 nM.
`CN(C)c1ccc(/C=C/C(=O)/C=C/c2ccc[nH]2)cc1` returned a Ki of 5.8 nM. Against the preceding compound, the Ki is about 2-fold lower.
The figure for `O=C1/C(=C/c2ccccc2)CCC/C1=C\c1ccccc1` [2,6-DIBENZYLIDENECYCLOHEXANONE] is 704 nM.
With `CN(C)c1ccc(/C=C/C(=O)/C=C/c2ccc(F)cc2)cc1` the figure was 3.7 nM; with `CN(C)c1ccc(/C=C/C(=O)/C=C/c2ccco2)cc1`, 8.5 nM.
With `CN(C)c1ccc(/C=C/C(=O)/C=C/c2ccc([N+](=O)[O-])cc2)cc1`, the Ki came to 5.2 nM.
The figure for `CN(C)c1ccc(/C=C/C(=O)/C=C/c2cccc(N(C)C)c2)cc1` is 8 nM.
With `CCN(CC)c1ccc(/C=C/C(=O)/C=C/c2ccc(N(C)C)cc2)cc1` the figure was 15.7 nM; with `CNc1cccc(/C=C/C(=O)/C=C/c2ccc(N(C)C)cc2)c1`, 8.1 nM; with `CN(C)c1ccc(/C=C/C(=O)/C=C/c2ccc(O)cc2)cc1`, 6.8 nM.
In the case of `COc1cc(/C=C/C(=O)/C=C/c2ccc(N(C)C)cc2)cc(OC)c1`, the Ki amounted to 4.7 nM. This Ki and that of the compound before are within 1.5-fold of each other.
Regarding `CN(C)c1ccc(/C=C/C(=O)/C=C/c2cccs2)cc1`, the affinity corresponds to a Ki of 5.3 nM.
For the compound `Cc1ccc(/C=C/C(=O)/C=C/c2ccc(N(C)C)cc2)cc1`, the affinity, expressed as Ki, was 1.3 nM. Against the preceding compound, the Ki is about 4.1-fold lower.
With `CN(C)c1ccc(/C=C/C(=O)/C=C/c2ccc(C(=O)O)cc2)cc1` the figure was 78.1 nM.
With `CN(C)c1ccc(/C=C/C(=O)/C=C/c2cccc(N)c2)cc1` the figure was 13.7 nM; with `COc1ccc(/C=C/C(=O)/C=C/c2ccc(N(C)C)cc2)cc1OC`, 5.4 nM; with `CN(C)c1ccc(/C=C/C(=O)/C=C/c2ccc(Br)s2)cc1`, 3.8 nM.
In turn, `CN(C)c1ccc(/C=C/C(=O)/C=C/c2ccccc2)cc1` displayed an inhibition constant Ki of 1.2 nM.
With `COc1ccc(/C=C/C(=O)/C=C/c2ccc(N(C)C)cc2)c(OC)c1` the figure was 2.8 nM; with `CN(C)c1ccc(/C=C/C(=O)/C=C/c2ccc(Cl)cc2)cc1`, 1.1 nM.
With `CN(C)c1ccc(/C=C/C(=O)/C=C/c2ccccc2O)cc1` the figure was 28.2 nM; with `O=C(/C=C/c1ccccc1)/C=C/c1ccccc1`, 242 nM.
The figure for `CN(C)c1ccc(/C=C/C(=O)/C=C/c2ccc(OCCF)cc2)cc1` is 5.6 nM; for `CN(C)c1ccc(/C=C/C(=O)/C=C/c2ccc(N(C)C)cc2)cc1` it is 2.7 nM.
